According to paper PMC6626631 (Biochemical and biophysical research communications, 2018):
Entries after “also recorded” stand apart in the source; their conditions may differ.

What was measured:
Format in all cases: biochemical
[1] = target: DRP1 (Homo sapiens, UniProt O00429); test: Malachite green GTPase activity assay in the absence of liposomes, DRP1; conditions: dose response in presence vs absence of liposomes
[2] = target: T1, dynamin-1 (1—752) (Homo sapiens, UniProt Q05193); test: Liposome-dependent malachite green GTPase activity assay, dynamin-1; conditions: read-out: Potency of inhibition, dynamin-1; data not shown
T1 sequence (Q05193 1-752): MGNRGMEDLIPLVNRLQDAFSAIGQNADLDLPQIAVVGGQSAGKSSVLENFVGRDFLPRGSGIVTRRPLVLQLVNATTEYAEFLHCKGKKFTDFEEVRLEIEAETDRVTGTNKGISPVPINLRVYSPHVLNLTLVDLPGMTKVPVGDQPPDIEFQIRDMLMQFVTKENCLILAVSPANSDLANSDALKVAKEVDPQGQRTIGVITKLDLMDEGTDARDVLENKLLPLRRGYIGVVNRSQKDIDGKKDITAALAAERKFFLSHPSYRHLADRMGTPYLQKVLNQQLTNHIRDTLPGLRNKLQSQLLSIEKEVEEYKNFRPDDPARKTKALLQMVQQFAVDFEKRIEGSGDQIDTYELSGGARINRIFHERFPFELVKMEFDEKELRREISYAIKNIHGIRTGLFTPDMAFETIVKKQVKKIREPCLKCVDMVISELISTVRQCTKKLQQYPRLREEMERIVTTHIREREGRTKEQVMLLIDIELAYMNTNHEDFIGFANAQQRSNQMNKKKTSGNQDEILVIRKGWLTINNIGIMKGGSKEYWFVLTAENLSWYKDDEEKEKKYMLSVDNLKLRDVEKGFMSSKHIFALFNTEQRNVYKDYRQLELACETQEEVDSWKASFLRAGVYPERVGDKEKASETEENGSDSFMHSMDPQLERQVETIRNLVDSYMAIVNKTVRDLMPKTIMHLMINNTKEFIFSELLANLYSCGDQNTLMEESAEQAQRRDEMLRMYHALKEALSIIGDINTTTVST
Summary of the method: (§1)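 Ni-NTA-purified E. coli enzyme (tag removed for dynamin-1, OPA1), 0.6 μM, preincubated 20 min RT with 80:20 soybean polar lipid:cardiolipin liposomes (0.1 mg/mL) and compound or DMSO; started by 1 mM GTP at 37 °C in 10 mM Hepes pH 7.0, 100 mM KCl, 4 mM MgCl2, 1% DMSO. EDTA stop, malachite green, A650 to phosphate rate; IC50 4-parameter fit.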

[3] = target: T2, OPA1 (195—960) (Homo sapiens, UniProt O60313); test: Liposome-dependent malachite green GTPase activity assay, OPA1; conditions: read-out: Potency of inhibition, OPA1; data not shown
T2 sequence (O60313 195-960): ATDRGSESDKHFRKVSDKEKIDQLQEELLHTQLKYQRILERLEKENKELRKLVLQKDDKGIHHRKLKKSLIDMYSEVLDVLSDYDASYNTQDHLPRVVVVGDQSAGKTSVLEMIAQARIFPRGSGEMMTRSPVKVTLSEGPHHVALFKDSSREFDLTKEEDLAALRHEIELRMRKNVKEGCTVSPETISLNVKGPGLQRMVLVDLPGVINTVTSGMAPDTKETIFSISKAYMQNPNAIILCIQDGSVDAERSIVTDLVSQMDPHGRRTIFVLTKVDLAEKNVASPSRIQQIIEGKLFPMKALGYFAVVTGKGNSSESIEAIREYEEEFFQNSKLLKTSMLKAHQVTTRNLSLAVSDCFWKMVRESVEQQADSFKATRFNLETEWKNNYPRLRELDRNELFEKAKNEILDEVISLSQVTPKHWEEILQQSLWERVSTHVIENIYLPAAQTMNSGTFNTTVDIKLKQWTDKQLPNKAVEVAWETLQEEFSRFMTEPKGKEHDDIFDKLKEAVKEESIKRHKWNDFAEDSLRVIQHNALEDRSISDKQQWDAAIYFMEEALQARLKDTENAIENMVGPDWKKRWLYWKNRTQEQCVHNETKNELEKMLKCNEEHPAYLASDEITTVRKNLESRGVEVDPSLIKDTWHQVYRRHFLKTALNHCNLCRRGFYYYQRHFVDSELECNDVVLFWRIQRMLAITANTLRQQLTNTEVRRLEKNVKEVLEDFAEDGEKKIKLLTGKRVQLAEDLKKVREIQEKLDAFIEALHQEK
Summary of the method: as §1

[4] = target: Human DRP1 (1—699) (Homo sapiens, UniProt O00429); test: Liposome-dependent malachite green GTPase activity assay, DRP1
Summary of the method: as §1

Human DRP1 (1—699), sequence (O00429 1-699 isoform O00429-4): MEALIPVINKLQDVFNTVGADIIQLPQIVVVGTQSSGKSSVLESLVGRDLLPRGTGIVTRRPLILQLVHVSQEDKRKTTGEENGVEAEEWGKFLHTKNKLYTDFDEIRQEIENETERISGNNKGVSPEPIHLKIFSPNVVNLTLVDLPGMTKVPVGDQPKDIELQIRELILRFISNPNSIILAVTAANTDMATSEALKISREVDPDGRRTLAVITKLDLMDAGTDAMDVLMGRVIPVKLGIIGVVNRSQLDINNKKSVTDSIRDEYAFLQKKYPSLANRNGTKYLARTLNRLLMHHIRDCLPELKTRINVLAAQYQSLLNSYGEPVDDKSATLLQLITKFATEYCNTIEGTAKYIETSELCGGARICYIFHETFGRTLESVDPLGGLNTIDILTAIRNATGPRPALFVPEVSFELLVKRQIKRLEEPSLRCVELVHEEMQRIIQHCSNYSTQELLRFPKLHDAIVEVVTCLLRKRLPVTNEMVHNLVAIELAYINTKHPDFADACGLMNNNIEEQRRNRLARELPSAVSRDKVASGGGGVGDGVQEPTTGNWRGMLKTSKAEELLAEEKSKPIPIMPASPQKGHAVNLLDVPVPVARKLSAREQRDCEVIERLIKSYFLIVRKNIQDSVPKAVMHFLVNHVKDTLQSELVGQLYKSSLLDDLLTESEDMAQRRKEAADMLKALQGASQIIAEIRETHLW
DRP1, sequence (O00429 1-699 isoform O00429-4): as above

Nc1nc2c(ncn2[C@@H]2O[C@H](COP(=O)(O)OP(=O)(O)OP(O)(O)=S)[C@@H](O)[C@H]2O)c(=O)[nH]1 [GTPγS]
Potency/activity in the absence of liposomes [1]: unaffected by liposomes | IC50 [2]: 300 to 500 µM | IC50 [3]: 300 to 500 µM | IC50 ([4]; read-out: Potency of inhibition, DRP1, data not shown): 300 to 500 µM

COc1cc(-n2c(=S)[nH]c3ccccc3c2=O)c(Cl)cc1Cl [mdivi-1]
Inhibition of DRP1 GTPase activity (in words) ([4]; presence of liposomes, up to 100 μM compound concentration): did not inhibit oligomeric DRP1 GTPase activity; also recorded: do not inhibit DRP1 up to 100 μM
